≈ marks a conversion by molar mass, not a printed value.

Consider 13 compounds from ChEMBL document CHEMBL2040808, “Design, synthesis, and in vitro activity of novel 2'-O-substituted 15-membered azalides” (J Med Chem, 2012).

Data set [1] deals with Plasmodium falciparum. Kind of data set: Antimalarial activity against chloroquine-sensitive Plasmodium falciparum 3D7A infected in type A rhesus-positive human erythrocytes assessed as [3H]hypoxanthine incorporation after 48 hrs by scintillation counting. It counts as functional, organism-based. In short, it runs like this: (§1)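 Modified semiautomated microdilution: compounds dissolved in DMSO, diluted in RPMI 1640 with 10% v/v human plasma, serial 1:2 dilutions in triplicate. Infected erythrocytes at 3% hematocrit, 0.25−0.55% parasitemia. [3H]hypoxanthine at 12.5−16 μCi/mL final. Incubated 48 h, 37 °C, in 5% O2/3% CO2/92% N2. Harvested on fiberglass strips, scintillation counted. IC50 by nonlinear regression of concentration−response curves.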

Data set [2] has as its system Plasmodium falciparum. Kind of data set: Antimalarial activity against chloroquine-resistant Plasmodium falciparum W2 infected in type A rhesus-positive human erythrocytes assessed as [3H]hypoxanthine incorporation after 48 hrs by scintillation counting. It counts as functional, organism-based. The procedure, abridged:
as §1

In data set [3] the test system is Plasmodium falciparum. Put plainly: Ratio of IC50 for azithromycin to compound IC50 for chloroquine-sensitive Plasmodium falciparum 3D7A infected in type A rhesus-positive human erythrocytes assessed as [3H]hypoxanthine incorporation after 48 hrs by scintillation counting. It counts as functional.
The test system of data set [4] is Plasmodium falciparum. Put plainly: Ratio of IC50 for azithromycin to compound IC50 for chloroquine-resistant Plasmodium falciparum W2 infected in type A rhesus-positive human erythrocytes assessed as [3H]hypoxanthine incorporation after 48 hrs by scintillation counting. It counts as functional.
For data set [5], the system named is HepG2. Kind of data set: Cytotoxicity against human HepG2 cells after 24 hrs by MTS assay. It counts as cell-based. The conditions noted are these: HepG2, 24 h. The procedure, abridged: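 Hep G2 cells were kept in RPMI 1640 with 10% FBS at 37 °C and 5% CO2. Wells held 50000 cells and received 1:2 serial dilutions of compound (DMSO stock diluted in medium) for 24 h. MTS reagent was then added for 2 h, absorbance was read at 490 nm, and IC50 was taken from response curves.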

Data set [6] can be described thus: Selectivity ratio of IC50 for human HepG2 cells to IC50 for chloroquine-sensitive Plasmodium falciparum 3D7A. It counts as ADME, cell-based. The settings on record: HepG2 cells versus Plasmodium falciparum 3D7A, read-out: Ratio IC50. The procedure, abridged: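 Selectivity is the HepG2 IC50 divided by the P. falciparum IC50. For HepG2, 50000 cells per well in RPMI 1640 with 10% FBS were exposed to 1:2 serial dilutions for 24 h at 37 °C, 5% CO2. MTS was added for 2 h and absorbance read at 490 nm. Parasite IC50 came from the 48 h [3H]hypoxanthine assay.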

Data set [7] relates to Streptococcus pneumoniae. Put plainly: Antibacterial activity against Streptococcus pneumoniae isolate SP030 by broth microdilution method. It counts as functional. In short, it runs like this:
(§2)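 Standard broth microdilution MIC against macrolide-sensitive strains. For streptococci, 5% horse serum replaced lysed horse blood in the broth, and inocula were grown on Columbia agar with 5% sheep blood. S. aureus was grown on Mueller–Hinton agar.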

The test system of data set [8] is Streptococcus pyogenes. Kind of data set: Antibacterial activity against Streptococcus pyogenes isolate 3565 by broth microdilution method. It counts as functional. The procedure, abridged: as §2
In general terms: Broth dilution looks for growth in wells or tubes with falling amounts of substance.

The test system of data set [9] is Staphylococcus aureus. Kind of data set: Antibacterial activity against Staphylococcus aureus ATCC 13709 by broth microdilution method. It counts as functional. In short, it runs like this:
as §2

The nature of data set [10]: Aqueous solubility of the compound at pH 4. It counts as physicochemical.
Data set [11] is described as follows: Selectivity ratio of IC50 for human HepG2 cells to IC50 for chloroquine-sensitive Plasmodium falciparum 3D7A. The conditions noted are these: HepG2 cells versus Plasmodium falciparum 3D7A.

With `CC[C@H]1OC(=O)[C@H](C)[C@@H](O[C@H]2C[C@@](C)(OC)[C@@H](O)[C@H](C)O2)[C@H](C)[C@@H](O[C@@H]2O[C@H](C)C[C@H](N(C)C)[C@H]2OCCCNC(=O)CNc2ccnc3cc(Cl)ccc23)[C@](C)(O)C[C@@H](C)CN(C)[C@H](C)[C@@H](O)[C@]1(C)O`, the half-inhibitory concentration (IC50) (as a rule, the concentration that gives 50% inhibition) in data set [1] amounted to 14 nM; in data set [2] it was 9 nM; in [5] it was 28000 nM. The “Ratio IC50” value in data set [3] and in [4] was 3 in each case. In addition, the selectivity ratio in data set [6] and in data set [11] was 132 each time. Moreover, the minimum inhibitory concentration (MIC) in data set [7], in [8] and in data set [9] was more than 64 µg/mL in each case. For the same compound, in data set [10], the solubility (in general, how much of the substance goes into solution per volume) is more than 10000 µg/mL.

For `CC[C@H]1OC(=O)[C@H](C)[C@@H](O[C@H]2C[C@@](C)(OC)[C@@H](O)[C@H](C)O2)[C@H](C)[C@@H](O[C@@H]2O[C@H](C)C[C@H](N(C)C)[C@H]2OCCCNC(=O)CNc2ccnc3ccccc23)[C@](C)(O)C[C@@H](C)CN(C)[C@H](C)[C@@H](O)[C@]1(C)O`, the results for the IC50 in data set [1], in data set [2] and in data set [5] were 119 nM, 68 nM and more than 100000 nM, respectively. For the same compound, the “Ratio IC50” value in [3] and in [4] was 3 throughout. In addition, the selectivity ratio in data set [6] and in data set [11] was 132 throughout. Also, the MIC in data set [7], in [8] and in data set [9] was more than 64 µg/mL each time. In addition, in data set [10], the solubility is more than 10000 µg/mL.

Turning to `CC[C@H]1OC(=O)[C@H](C)[C@@H](O)[C@H](C)[C@@H](O[C@@H]2O[C@H](C)C[C@H](N(C)C)[C@H]2OCCCNC(=O)CNc2ccnc3cc(Cl)ccc23)[C@](C)(O)C[C@@H](C)CN(C)[C@H](C)[C@@H](O)[C@]1(C)O`, the IC50 in data set [1] is 138 nM; in data set [2], 84 nM; in data set [5] it was more than 100000 nM. Moreover, the “Ratio IC50” value in data set [3] and in data set [4] was 3 in each case. Besides, the selectivity ratio in data set [6] and in data set [11] was 132 throughout. For the same compound, the minimal inhibitory concentration (MIC) in [7], in [8] and in data set [9] was more than 64 µg/mL in each case. The same compound displayed a solubility in [10] of more than 10000 µg/mL.

On to `CC[C@H]1OC(=O)[C@H](C)[C@@H](O)[C@H](C)[C@@H](O[C@@H]2O[C@H](C)C[C@H](N(C)C)[C@H]2OCCCNC(=O)CNc2ccnc3ccccc23)[C@](C)(O)C[C@@H](C)CN(C)[C@H](C)[C@@H](O)[C@]1(C)O`, for which the IC50 in data set [1] is 1660 nM; in data set [2], 815 nM. Also, the “Ratio IC50” value in data set [3] and in data set [4] was 3 throughout. In addition, the selectivity ratio in [6] and in [11] was 132 each time. For the same compound, the solubility in data set [10] was more than 10000 µg/mL.

In the case of `CC[C@H]1OC(=O)[C@H](C)[C@@H](O[C@H]2C[C@@](C)(OC)[C@@H](O)[C@H](C)O2)[C@H](C)[C@@H](O[C@@H]2O[C@H](C)C[C@H](N(C)C)[C@H]2OCCCNC(=O)CCCNc2ccnc3cc(Cl)ccc23)[C@](C)(O)C[C@@H](C)CN(C)[C@H](C)[C@@H](O)[C@]1(C)O`, the IC50 turned out to be 29 nM in [1], 19 nM in data set [2] and 50000 nM in data set [5]. The “Ratio IC50” value in data set [3] and in data set [4] was 3 throughout. The selectivity ratio in data set [6] and in [11] was 132 throughout. Further, the MIC in [7], in data set [8] and in data set [9] was more than 64 µg/mL each time. Also, in data set [10], the solubility was more than 10000 µg/mL.

Regarding `CC[C@H]1OC(=O)[C@H](C)[C@@H](O[C@H]2C[C@@](C)(OC)[C@@H](O)[C@H](C)O2)[C@H](C)[C@@H](O[C@@H]2O[C@H](C)C[C@H](N(C)C)[C@H]2OCCCNC(=O)CCCNc2ccnc3ccccc23)[C@](C)(O)C[C@@H](C)CN(C)[C@H](C)[C@@H](O)[C@]1(C)O`, the IC50 in data set [1] is 220 nM; in data set [2] it was 135 nM; in [5], more than 100000 nM. Further, the “Ratio IC50” value in [3] and in data set [4] was 3 throughout. Moreover, the selectivity ratio in data set [6] and in data set [11] was 132 in each case. Besides, the MIC in data set [7], in data set [8] and in [9] was more than 64 µg/mL each time. Moreover, the solubility in [10] is more than 10000 µg/mL.

For the compound `CC[C@H]1OC(=O)[C@H](C)[C@@H](O)[C@H](C)[C@@H](O[C@@H]2O[C@H](C)C[C@H](N(C)C)[C@H]2OCCCNC(=O)CCCNc2ccnc3cc(Cl)ccc23)[C@](C)(O)C[C@@H](C)CN(C)[C@H](C)[C@@H](O)[C@]1(C)O`, the half-inhibitory concentration (IC50) in data set [1] stood at 402 nM; in data set [2], 224 nM; in data set [5], 75000 nM. Besides, the “Ratio IC50” value in [3] and in [4] was 3 each time. The selectivity ratio in [6] and in data set [11] was 132 in each case. Also, the minimum inhibitory concentration (MIC) in data set [7], in data set [8] and in data set [9] was more than 64 µg/mL throughout. In data set [10], this compound came in with a solubility of more than 10000 µg/mL.

On to `CC[C@H]1OC(=O)[C@H](C)[C@@H](O[C@H]2C[C@@](C)(OC)[C@@H](O)[C@H](C)O2)[C@H](C)[C@@H](O[C@@H]2O[C@H](C)C[C@H](N(C)C)[C@H]2OCCCNc2ccnc3cc(Cl)ccc23)[C@](C)(O)C[C@@H](C)CN(C)[C@H](C)[C@@H](O)[C@]1(C)O`, for which the IC50 in data set [1] came to 21 nM; in [2] it was 10 nM; in data set [5], 45000 nM. The “Ratio IC50” value in data set [3] and in data set [4] was 3 throughout. Moreover, the selectivity ratio in [6] and in data set [11] was 132 each time. For the same compound, the MIC – broadly, the lowest concentration that inhibits growth of the organism – in data set [7] is 64 µg/mL (≈ 66.1 µM); in data set [8], 64 µg/mL (≈ 66.1 µM); in [9] it was more than 64 µg/mL. The compound further came in with a solubility in [10] of more than 10000 µg/mL.

For `CC[C@H]1OC(=O)[C@H](C)[C@@H](O[C@H]2C[C@@](C)(OC)[C@@H](O)[C@H](C)O2)[C@H](C)[C@@H](O[C@@H]2O[C@H](C)C[C@H](N(C)C)[C@H]2OCCCNc2ccnc3ccccc23)[C@](C)(O)C[C@@H](C)CN(C)[C@H](C)[C@@H](O)[C@]1(C)O`, the half-inhibitory concentration (IC50) in [1] came to 64 nM; in [2], 35 nM; in [5], 80000 nM. In addition, the “Ratio IC50” value in data set [3] and in data set [4] was 3 in each case. Further, the selectivity ratio in [6] and in data set [11] was 132 in each case. Also, the MIC was determined as 32 µg/mL (≈ 34.3 µM) in data set [7], 32 µg/mL (≈ 34.3 µM) in data set [8] and 16 µg/mL (≈ 17.1 µM) in data set [9]. The compound further returned a solubility in data set [10] of more than 10000 µg/mL.

In the case of `CC[C@H]1OC(=O)[C@H](C)[C@@H](O)[C@H](C)[C@@H](O[C@@H]2O[C@H](C)C[C@H](N(C)C)[C@H]2OCCCN(C)Cc2cnc3ccccc3c2)[C@](C)(O)C[C@@H](C)CN(C)[C@H](C)[C@@H](O)[C@]1(C)O`, the IC50 in [1] is 1290 nM; in data set [2], 311 nM; in data set [5], more than 100000 nM. Besides, the “Ratio IC50” value in data set [3] and in [4] was 3 throughout. The MIC in data set [7], in [8] and in data set [9] was more than 64 µg/mL throughout. Moreover, the solubility in data set [10] is more than 10000 µg/mL.

On to `CC[C@H]1OC(=O)[C@H](C)[C@@H](O)[C@H](C)[C@@H](O[C@@H]2O[C@H](C)C[C@H](N(C)C)[C@H]2OCCCNCc2cnc3ccccc3c2)[C@](C)(O)C[C@@H](C)CN(C)[C@H](C)[C@@H](O)[C@]1(C)O`, for which the half-maximal inhibitory concentration (IC50) in [1] was 1370 nM; in data set [2], 286 nM; in data set [5], more than 100000 nM. Also, the “Ratio IC50” value in data set [3] and in [4] was 3 in each case. Moreover, the MIC in data set [7], in data set [8] and in [9] was more than 64 µg/mL throughout. The solubility in data set [10] is more than 10000 µg/mL.

Take `CC[C@H]1OC(=O)[C@H](C)[C@@H](O[C@H]2C[C@@](C)(OC)[C@@H](O)[C@H](C)O2)[C@H](C)[C@@H](O[C@@H]2O[C@H](C)C[C@H](N(C)C)[C@H]2O)[C@](C)(O)C[C@@H](C)CN(C)[C@H](C)[C@@H](O)[C@]1(C)O` [AZITHROMYCIN]: the selectivity ratio in [6] and in [11] was 132 each time. Further, the MIC in data set [7] is not above 0.125 µg/mL; in [8], not above 0.125 µg/mL; in [9] it was 0.5 µg/mL (≈ 0.668 µM).

In the case of `CCN(CC)CCCC(C)Nc1ccnc2cc(Cl)ccc12` (stereo unspecified) [CHLOROQUINE], the MIC in data set [7], in [8] and in data set [9] was more than 64 µg/mL each time.
